# CHOP inhibitor – inhibitors of CHOP induction in ER stress response. CHO-K1 CHOP-promoter luciferase, tunicamycin-induced, 15-18 h. inhibition, % at 10 µM. actives 3.8% (n = 220,000);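 active = compounds that reduced the stress-induced luciferase reporter signal by more than about 70% of percent inhibition, limit read from the data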;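 also: 0% = tunicamycin plus vehicle and 100% = wells without tunicamycin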
# UPR CHOP act – apoptotic UPR (CHOP) activation. CHO-CHOP luciferase reporter, luminescence; percent of tunicamycin response over DMSO baseline. activation, % at 10 µM. actives 0.34% (n = 330,000);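 active = at 10 µM dose, activation of 40% or more, normalized to positive control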;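 also: 100% = tunicamycin at 10 µg/mL and 0% = DMSO alone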
#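 measured by = luciferase luminescence | assay system = CHO-CHOP cells, stable luciferase reporter of PERK-eIF2a-CHOP signalling | amount = 500 reporter cells seeded per well | timing = 6 h compound exposure at 37 °C after overnight seeding | controls = positive tunicamycin 10 µg/mL, negative DMSO alone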
# Lipid droplet – hepatic lipid droplet formation modulation; AML12 mouse hepatocytes, oleate lipid droplets, BODIPY imaging; AID 1656; inhibition, % at 6.5 µM; actives 0.4% (n = 240,000);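 active = lipid droplet intensity inhibited by at least 50%, with more than 500 cells counted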
#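 Assay system: AML12 hepatocytes (mouse) / Also added: 100 µM oleic acid challenge / Times: overnight treatment with compound plus oleate / Detection: high-content imaging of BODIPY-stained droplets and DAPI nuclei / Evaluation: % inhibition of lipid droplet signal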
# ANO1 activ – mouse TMEM16A channel activation, primary screen | HEK293 TMEM16A/YFP-H148Q/I152L, iodide quench fluorescence; hits give low values | actives 0.3% (n = 340,000) | Q8BHY3 | B-score at 10 µM;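 active = fluorescence-ratio B-score plate-corrected deviation score at least 3 library SD below zero, with starting fluorescence score within 5 deviations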;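 also: channel opened by trigger with iodide after compound preincubation; score built on the fluorescence ratio of max minus min over baseline; more negative score means more quench and so TMEM16A activation or potentiation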
# Target sequence (Q8BHY3 whole entry, looked up): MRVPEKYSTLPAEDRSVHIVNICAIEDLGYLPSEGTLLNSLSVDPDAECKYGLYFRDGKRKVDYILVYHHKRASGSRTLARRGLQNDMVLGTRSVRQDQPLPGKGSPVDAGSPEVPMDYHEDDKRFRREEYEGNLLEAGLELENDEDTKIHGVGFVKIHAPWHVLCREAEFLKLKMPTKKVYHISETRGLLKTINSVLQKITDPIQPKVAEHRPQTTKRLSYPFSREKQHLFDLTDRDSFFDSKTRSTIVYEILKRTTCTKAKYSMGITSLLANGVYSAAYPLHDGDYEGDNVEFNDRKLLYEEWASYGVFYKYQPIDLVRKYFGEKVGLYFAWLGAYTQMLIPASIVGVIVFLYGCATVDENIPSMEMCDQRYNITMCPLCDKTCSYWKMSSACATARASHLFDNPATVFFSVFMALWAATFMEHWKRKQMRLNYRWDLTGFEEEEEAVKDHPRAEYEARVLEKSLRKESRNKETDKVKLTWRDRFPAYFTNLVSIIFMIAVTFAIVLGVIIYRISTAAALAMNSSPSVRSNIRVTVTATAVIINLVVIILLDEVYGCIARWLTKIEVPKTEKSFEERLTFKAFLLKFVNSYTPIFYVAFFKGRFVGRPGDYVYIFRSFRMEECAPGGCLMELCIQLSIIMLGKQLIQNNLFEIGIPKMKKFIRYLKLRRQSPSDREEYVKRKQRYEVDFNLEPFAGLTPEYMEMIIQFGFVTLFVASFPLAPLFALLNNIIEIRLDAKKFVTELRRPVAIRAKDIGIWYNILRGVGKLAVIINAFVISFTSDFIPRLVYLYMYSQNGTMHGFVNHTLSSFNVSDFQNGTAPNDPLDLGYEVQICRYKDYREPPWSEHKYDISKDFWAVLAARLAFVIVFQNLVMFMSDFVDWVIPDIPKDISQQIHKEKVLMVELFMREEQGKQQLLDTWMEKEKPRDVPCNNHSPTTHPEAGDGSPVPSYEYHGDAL
# UPR XBP1 act – activators of adaptive arm of unfolded protein response (XBP1) | CHO-XBP1 luciferase reporter, IRE1-XBP1 UPR activation, luminescence; percent of tunicamycin response, DMSO as zero | activation, % at 20 µM | actives 0.33% (n = 330,000) | AID 463104;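 active = versus positive control, 20 µM dose yields 30% or more activation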;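 also: 100% = tunicamycin at 10 µg/mL and 0% = DMSO only wells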
#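 incubation = overnight seeding at 37 °C, 6 h compound treatment at 37 °C | assay system = CHO-XBP1 cells stably carrying IRE1-XBP1-driven luciferase reporter | input = 1000 cells per well | detection = luciferase luminescence | dosing = single point, 20 µM final compound, 1% DMSO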
# ANO1 block – inhibitors of mouse TMEM16A calcium-activated chloride channel; Q8BHY3; HEK293 TMEM16A/YFP iodide influx fluorescence, ionomycin; normalized B-score (activity score, 25-100; higher = stronger inhibition) at 10 µM; actives 1.2% (n = 310,000);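 active = ratio plate-corrected score three or more library SD toward inhibition, starting fluorescence score within five deviations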;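 also: score derived from kinetic fluorescence span divided by baseline fluorescence per well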
# * = called active by the depositor; i = inactive; . = no result given. Only some compounds are listed: those with a hit (about 4.2% of all), similar ones and a draw of the others.
SMILES,CHOP inhibitor,UPR CHOP act,Lipid droplet,ANO1 activ,UPR XBP1 act,ANO1 block
Cc1cc2oc3c(c(=O)c2cc1C)C(c1cccc(Br)c1)N(Cc1ccco1)C3=O (stereo not given),-5.1,3.6,.,i,-0.3,i
O=C(Cc1ccccc1[N+](=O)[O-])NCC(=O)c1ccc2c(c1)OCO2,.,.,.,i,.,.
C#CCn1c2ccccc2c2nc3ccccc3nc21,.,4.1,.,i,2.6,i
O=C(NC(=S)Nc1ccc2c(c1)C(=O)c1ccccc1C2=O)c1ccc(F)cc1,-14.0,15.3,-18.3,.,41.1*,i
CC(C)(C)c1ccc(C(=O)NCC(=O)OCC(=O)Nc2nc(-c3ccc(F)cc3)cs2)cc1,73.5*,2.0,26.8,i,-1.4,i
COc1ccc(S(=O)(=O)N2CCCOC2CNC(=O)C(=O)NCCCn2ccnc2)cc1 (stereo not given),15.2,-0.3,-10.4,-7.34*,0.1,i
CN1CCN(c2nc3ccccc3nc2C(C#N)C(=O)OC2CCCCC2)CC1 (stereo not given),72.0*,-0.6,.,i,2.1,i
CCc1ccc(/C=C2/C(=O)NC(=O)N2C(C)=O)cc1,.,6.5,0.3,i,0.7,i
O=C(NNC(=O)c1c(O)c2ccccc2[nH]c1=O)c1ccccc1,.,1.7,10.0,i,1.9,i
CCC(C)NC(=O)c1ccc(NC(=O)CC2SC(N3CCCC3)=NC2=O)cc1 (stereo not given),.,0.7,.,i,1.0,.
COC(=O)Cn1cc(C(=O)OC)cc(Br)c1=O,23.6,-2.0,.,i,-2.3,25*
N#CCCn1cc(/C=C2\NC(=S)N(c3ccccc3)C2=O)c(-c2ccc(F)cc2)n1,79.2*,2.8,19.4,i,-2.5,i
Cc1noc(C)c1NC(=O)N(C)C[C@H]1Oc2ccc(NC(=O)NC3CCCCC3)cc2C(=O)N([C@H](C)CO)C[C@@H]1C,.,0.9,.,i,-4.1,.
COc1cc(/C=C/c2ccc3cccc(OC)c3n2)c(O)c([N+](=O)[O-])c1,93.8*,1.5,0.0,i,4.8,i
O=C(Nc1ccc(N2CCOCC2)cc1)c1cnsn1,78.1*,-11.1,-1.0,i,-5.9,.
Cc1ccc(Cl)cc1N1CCN(C(=O)CSc2nnc3n2C(C)(C)Cc2ccccc2-3)CC1,81.1*,8.7,-53.1,i,7.2,100*
CCOCCn1c(CN(Cc2ccccc2)Cc2ccccc2)nc2c1c(=O)n(C)c(=O)n2C,80.2*,1.7,.,i,2.0,i
CC(C)CN(/C=N/c1sc2c(c1C#N)CCCCC2)CC(C)C,73.5*,1.0,-7.9,i,1.2,i
O=C1COc2ccc(-c3csc(=Nc4ccc(OC(F)F)cc4)n3CC3CCCO3)cc2N1 (stereo not given),78.0*,-1.7,.,i,-1.3,i
CCOc1ccc(C2OC34CCCCC3C(C#N)(C#N)C2(C#N)C(=N)O4)cc1OC (stereo not given),-54.9,17.3,-6.6,-5.05*,-2.3,i
O=C(Nc1ncc([N+](=O)[O-])s1)c1ccco1,.,3.2,-11.2,i,-0.5,i
COc1ccc(C(=O)OCc2c(-c3ccccc3)ncc3ccccc23)cc1,.,2.7,.,i,1.9,.
C#CCOCCOCCOCCNc1nc(N2CCOCC2)nc(N2CCN(C(=O)CCCCCCCCCCNC(=O)[C@@H](CCSC)n3cc(CCO)nn3)CC2)n1,.,0.9,.,i,-3.0,i
Cc1ccc(NS(=O)(=O)c2ccc3c(c2)C(=O)c2ccccc2C3=O)c(C)c1,80.4*,.,-7.5,i,.,i
c1ccc(CC2CCN(C3=Nc4cccc5cccc3c45)CC2)cc1,88.4*,5.3,29.0,i,0.6,i
SMILES,CHOP inhibitor,UPR CHOP act,Lipid droplet,ANO1 activ,UPR XBP1 act,ANO1 block
CCCNC(=O)c1ccc2c(=O)c(O)c(-c3ccc(C)cc3)[nH]c2c1,35.1,0.6,.,i,0.2,i
Cc1nc2scc(C)n2c(=O)c1S(=O)(=O)NCC1CCN(Cc2ccc(F)cc2)CC1,.,1.8,-26.6,i,-9.1,i
CCOC(=O)c1c(NC(=O)CSc2nnc(-c3c[nH]c4ccccc34)n2CCOC)sc2c1CCCC2,12.7,4.1,-28.6,i,0.3,i
COc1ccccc1CNC(=O)C1CCC(CNS(=O)(=O)c2ccc(C)cc2)CC1 (stereo not given),.,1.2,-16.7,i,2.3,i
O=C(O)CSc1nc(-c2ccc(Cl)cc2)nc2c1oc1ccccc12,74.3*,.,2.3,i,.,i
COc1ccc(-c2nc(N)nc(C)c2-c2ccc(Cl)cc2)c(O)c1,.,-0.8,-3.3,i,6.1,i
CC(=O)Nc1ccc(S(=O)(=O)N2CCC(C(=O)O)(c3ccccc3)CC2)cc1,.,-0.3,2.8,i,-1.5,i
C/C(=N\Nc1ccc(S(=O)(=O)N2CCOCC2)cc1[N+](=O)[O-])C(C)C,-13.6,-1.3,-3.2,i,-0.8,i
COc1ccc(-c2cc(C(=O)O)c3c(C)nn(-c4ccccn4)c3n2)cc1,8.9,4.7,.,.,-3.1,i
O=C(Cn1ncc2c1-c1ccccc1OC2)N1CCN(Cc2ccc3c(c2)OCO3)CC1,77.0*,-1.0,.,i,-1.5,i
O=S(=O)(c1ccccc1)c1nc(Nc2cccc(O)c2)sc1Cl,26.4,0.0,-24.1,i,-2.8,100*
O=C1OCC2=C1C(c1ccc(F)cc1)CC(=O)N2c1ccccc1 (stereo not given),6.5,2.6,2.0,i,-2.6,i
COc1ccc(OC2CCN(S(=O)(=O)c3ccc(C(C)=O)cc3)CC2)cc1,.,0.5,0.1,i,-5.0,i
O=S(=O)(N/N=C1/CC(c2ccccc2)Oc2ccccc21)c1ccc(Br)cc1 (stereo not given),94.2*,-1.2,-11.2,i,1.7,25*
CCOc1ncccc1C(=O)OCC(=O)c1c(N)n(C)c(=O)n(C)c1=O,85.8*,-0.9,.,i,-0.4,i
Cc1cc(C)c(S(=O)(=O)Nc2ccc3c(c2)CCC3)c(C)c1,84.5*,4.7,-2.4,i,-0.3,i
Cc1ccc2nc(-c3ccc(NS(=O)(=O)c4ccccc4)cc3)sc2c1,18.8,1.1,1.3,i,-3.4,i
O=C(Cn1nnc(-c2ccccc2Cl)n1)N/N=C/c1ccc2c(c1)OCO2,76.2*,-1.4,.,i,-1.2,i
